Screens from PubChem BioAssay.
Dynein cargo inh – inhibitors of GR-EGFP nuclear translocation, primary screen, dynein cargo transport inhibitor project, imaging, high-content, 3617.4 mouse cells; test concentration mostly 20 µM; stimulated with dexamethasone, 1 µM; stronger effect = lower value; z-score, hits read low; 220,000 tested, 0.47% active; AID 1381, 2008;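 active means plate z-score of nuclear minus cytoplasmic receptor signal below a set negative limit, without overly bright fluorescence or cell loss, cut at about -3.5 in these data, passing the limit was not always enough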;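 further: z-score of nuclear minus cytoplasmic ring GR-EGFP intensity difference per well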
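Buffer or medium: tetracycline-free induction medium containing charcoal-stripped FBS / Reagent: dexamethasone agonist, 1.0 µM final, for 30 min / Technique: automated 10x imaging of fixed Hoechst-stained cells / Times: induction 48 h, compound 1 h, agonist 30 min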
B2AR ag – beta2AR agonists driving receptor internalization, primary screen, cell-based, FAP fluorogen, flow cytometry | Beta-2 adrenergic receptor (Homo sapiens), P07550 | Am2.2-beta2AR cells | response, % (test concentration not listed) | 340,000 tested, 0.43% active | AID 504454, 2011;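 active means response above a set limit, near 3 SD of response in nonfluorescent compounds, cut at about 42% in these data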
Target sequence (P07550 whole entry, looked up): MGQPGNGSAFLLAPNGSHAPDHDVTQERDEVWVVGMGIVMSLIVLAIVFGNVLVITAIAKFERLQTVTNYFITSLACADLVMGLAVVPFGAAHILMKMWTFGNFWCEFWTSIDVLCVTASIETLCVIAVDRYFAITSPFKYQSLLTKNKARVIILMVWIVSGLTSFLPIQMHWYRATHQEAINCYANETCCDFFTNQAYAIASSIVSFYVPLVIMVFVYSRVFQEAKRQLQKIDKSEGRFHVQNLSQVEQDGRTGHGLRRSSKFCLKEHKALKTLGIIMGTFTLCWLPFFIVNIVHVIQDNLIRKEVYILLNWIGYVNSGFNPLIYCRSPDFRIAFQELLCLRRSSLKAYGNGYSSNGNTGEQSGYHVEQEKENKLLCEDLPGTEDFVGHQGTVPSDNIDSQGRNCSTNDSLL
zVAD death inh – inhibitors of zVAD-triggered necroptosis, primary screen, L929 cells; AID 1377, 2008; viability rescue, % at 10 µM; L929 zVAD necroptosis rescue, ATP luminescence, 24 h; with zVAD 60 µM; 220,000 tested, 0.38% active;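 active means activation, scaled between plate controls, above about 75%, limit read from the data; inactive means activation under that limit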;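 further: 0% = zVAD with DMSO and 100% = DMSO alone without zVAD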
TNF necrop inh – inhibitors of TNF-alpha triggered necroptosis, primary screen, cell-based, Jurkat FADD-/-, single concentration. Jurkat FADD-/- TNF necroptosis rescue, ATP luminescence, 24 h; 0 = TNF only, 100 = no-TNF cells. activation (protection from cell death), % at 10 µM. 220,000 tested, 0.068% active. AID 463075, 2010;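 active means activation, meaning protection from cell death, of at least 50% relative to plate controls; inactive means activation below 50%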;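 further: necroptosis triggered by 40 ng/mL TNF-alpha added together with compound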
MDM2 E3 inh – MDM2-luciferase reporter signal enhancers, primary screen, MDM2 E3 ligase inhibitor project, cell-based, luminescence, 1536-well; cell-based MDM2 ubiquitination luciferase reporter, 2 h; 0 = plate control, 100 = twice control, blank-subtracted; signal enhancement, % at 5 µM; 210,000 tested, 0.11% active; AID 1230, 2008;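 active means signal enhancement of 30% or more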;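 further: luminescence tracks abundance of the self-degrading MDM2-luciferase fusion protein; higher signal means inhibition of MDM2 E3 ligase activity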
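test system = mammalian cells stably expressing self-ubiquitinating, self-degrading MDM2 E3–luciferase fusion | quantity = 2000 cells/well | incubation = cell settling 4 h, compound treatment 2 h, both 37 °C | signal = luminescence with SteadyLite reagent, 15 min at room temperature | evaluation = % enhancement relative to plate controls after blank subtraction | benchmarks = plate controls and plate blanks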
zVAD death conf – inhibitors of zVAD-triggered necroptosis in L929, confirmation, L929 cells, duplicate runs. activation (protection from necroptosis), % at 10 µM. shares compounds with zVAD death inh. 760 tested, 16% active. L929 zVAD-induced necroptosis rescue, ATP luminescence, 24 h;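 active means mean protection from necroptosis of at least 50% over duplicate tests; inactive means mean protection below 50%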;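 further: 0% = cells with zVAD alone and 100% = vehicle cells without zVAD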
* = called active by the depositor; / = not tested or not shown. The list is not random: actives were taken first. Their share in the collection is about 0.97%.

SMILES	Dynein cargo inh	B2AR ag	zVAD death inh	TNF necrop inh	MDM2 E3 inh	zVAD death conf
O=C(O)c1cc(-c2ccc(/C=N/N3C(=O)C4C5C=CC(CC5)C4C3=O)o2)ccc1Cl (stereo unspecified)	-0.16	-1	5	0	-11	/
Cc1cccc(NC(=O)Nc2ccc(C)c(C)c2)n1	-0.055	-5	75*	-1	-23	6
O=C(Nc1ccc(N2CCCCC2)cc1)C(Cl)c1ccccc1 (stereo unspecified)	-0.27	2	77*	13	-32	7
Cc1cnc(NC(=O)c2ccco2)s1	0.13	-4	83*	0	-2	10
O=C(CSc1nnc2n1CCCN2)c1ccc(Cl)cc1	3.9	-1	0	3	-4	/
CN(C)S(=O)(=O)c1cccc(NC(=O)CCNC(=O)Nc2ccccc2)c1	/	-2	/	/	/	/
Cc1cccc2cc3c(N)c(C(=O)Nc4ccc(N5CCOCC5)cc4)sc3nc12	-0.49	20	11	-11	-7	/
CCOC(=O)c1c(N)nn(C(=O)c2ccccc2F)c1-c1ccc(OC)cc1	-0.71	-1	78*	0	13	0
CCOC(=O)c1ccc2ncc(-c3ccccc3)nc2c1	0.11	7	76*	0	-7	1
O=C(Nc1ccc(N2CCOCC2)cc1)c1cc2c(s1)CCCCC2	-0.5	6	75*	3	-4	5
COc1cccc(CNCc2ccc(OC)cc2OC)c1	/	-1	/	/	/	/
COc1cc(/C=N/Nc2ncnc3sc4c(c23)CCC4)ccc1O	1	-5	82*	10	/	38
Cc1cccc(NC(=O)Nc2ccc([N+](=O)[O-])cc2)n1	-0.6	6	76*	0	-28	40
S=c1[nH]nc(-c2ccncc2)n1/N=C/C(Cl)=C\c1ccccc1	-1.9	6	85*	2	-10	5
CCOC(=O)c1cccc(COC(=O)c2cccc(-c3nnc(-c4ccccc4)o3)c2)c1	-0.56	12	0	3	-31	/
COc1ccc(C(=O)Nc2ncc(C)s2)cc1S(=O)(=O)N1CCCC1	-0.71	2	89*	13	-17	2
Nc1c(C(=O)OCC2CCCO2)c2nc3ccccc3nc2n1-c1ccc2c(c1)OCCO2 (stereo unspecified)	-1.2	/	93*	-7	-10	2
Cc1ccc(NC(=O)c2ccccc2Cl)cc1-n1cnnn1	0.71	-2	69	0	-10	/
CC(C)=CCN1CCN(Cc2cccc3nccnc23)CC1CCO (stereo unspecified)	-0.47	21	-1	0	-20	/
CC(=O)N1c2ccccc2NC(=O)C1(C)C	0.19	-5	0	0	-8	/
CC(=O)N(C)c1ccc(NC(=O)Nc2ccc(C)cc2)cc1	-0.64	2	77*	-1	-16	37
CCCN1C=CC(=CC=C(C#N)C#N)C=C1	0.66	-2	-1	1	-11	/
Nc1c2c(=O)oc(-c3ccccc3)cc2nn1-c1ccccc1	0.24	5	90*	-15	-5	27
O=S(=O)(c1ccc(-c2csc(-c3cccnc3)n2)cc1)N1CCOCC1	-0.12	-4	85*	12	-3	6
CC(=O)Nc1ccc(NC(=O)C(C)OC(=O)CC2CCCC2)cc1 (stereo unspecified)	/	1	/	/	/	/
SMILES	Dynein cargo inh	B2AR ag	zVAD death inh	TNF necrop inh	MDM2 E3 inh	zVAD death conf
CCOC(=O)C1=C(c2ccccc2)c2ccccc2N(S(=O)(=O)C(F)(F)F)C1C(=O)OCC (stereo unspecified)	/	1	/	/	/	/
CC(C)c1cc(=O)oc2c3c4c(cc12)CCCN4CCC3	0.66	-3	3	-1	1	/
C(=N\Nc1ccccn1)/c1ccc2c(c1)OCCO2	-0.14	-11	83*	19	-47	2
O=C(CSc1nnc(COc2ccccc2Cl)o1)NC(=O)NC1CCCC1	-0.27	2	87*	-5	0	35
CC1CCN(C(=O)c2ccc(NS(=O)(=O)c3cccs3)cc2)CC1	/	-4	/	/	/	/
COc1ccc(CC(=O)Nc2ccc(-c3cn4ccc(C)cc4n3)cc2)cc1	-0.44	11	81*	2	-40	24
Fc1ccc(C2CCNCC2COc2ccc3c(c2)OCO3)cc1 (stereo unspecified)	/	12	/	/	/	/
CC(C)(C)CNc1cc(N2CCOCC2)ccc1[N+](=O)[O-]	-0.29	2	1	-1	-10	/
CC(C)c1ccc(-n2cnn(-c3ncccc3[N+](=O)[O-])c2=O)cc1	1.1	0	78*	2	-44	1
Nc1cc(N)nc(SCC(=O)c2ccccc2)n1	-0.14	1	1	0	-21	/
COc1ccc(C(CCNCc2ccc(OC(C)C)cc2)C(C)C)cc1 (stereo unspecified)	-0.97	19	6	-9	-12	/
CCOc1ccc(OCC(O)CNC2CCN(Cc3ccccc3)CC2)cc1 (stereo unspecified)	-0.57	10	29	-4	-17	/
Fc1cccc(F)c1/C=N/Nc1ccccn1	-1	-11	90*	13	-22	24
O=C(COc1ccc(Cl)cc1)Nc1ccc2c(c1)CCC2	-0.47	1	0	2	-12	/
O=C(Cn1nnc(-c2ccc(Cl)cc2)n1)NCC1CCCCC1	-0.57	-1	88*	-4	-12	44
COc1cc(NC(=O)c2ccno2)cc(C(=O)Nc2cccc(C(F)(F)F)c2)c1	-0.83	-2	2	3	11	/
O=C(Nc1cc(Cl)ccc1N1CCCC1)C1=NN(c2ccccc2)C(=O)CC1	/	1	/	/	/	/
Brc1ccc2[nH]c3c(NCc4ccccn4)ncnc3c2c1	0.34	-2	75*	8	7	2
COc1ccc(-c2cc(C(=O)Nc3cc(OC)cc(C(=O)Nc4cccc(C(F)(F)F)c4)c3)[nH]n2)cc1	2.1	8	79*	2	22	3
Cc1cc(NO)c(C(C)C)cc1N=O	0.14	5	78*	-2	-11	8
COC(=O)C1C(=O)C(C(=O)c2ccccc2)C(=O)CC1(C)C (stereo unspecified)	/	-2	/	/	/	/
CCOC(=O)CCC(=O)NNC(=O)c1ccc(NC(=O)c2ccccc2)cc1	-0.34	-2	75*	-1	-2	12
Cc1ccc(NC(=O)c2ccccc2)cc1-n1cnnn1	0.91	-9	75*	2	-12	6
CCN(CC)C(=O)CN1C(=O)C2(OCC(C)(c3ccccc3)CO2)c2ccccc21 (stereo unspecified)	-0.42	14	-1	-5	-15	/
CCN1CCN(c2cc(SC(C)C)nc(-c3ccc(OC)cc3)n2)CC1	1	-7	0	-1	-14	/
COc1ccccc1C(=O)NCC(=O)N=Nc1c(O)n(C(C)C)c2ccccc12	/	0	/	/	/	/
